≈ marks a conversion by molar mass, not a printed value.
Tests used:
[1] = Displacement of [3H]-DTG from sigma 2 receptor in guinea pig brain membrane after 120 mins by liquid scintillation counting; format: cell membranes, Cavia porcellus
Outline: (§1)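 Guinea pig brain membranes (200 μg) with 10 nM [³H]-DTG in 50 mM Tris-HCl pH 8, σ1R masked by 400 nM (+)-SKF10047; 25 °C, 120 min; 10 μM haloperidol for non-specific binding. Filtered, washed 3× ice-cold 50 mM Tris-HCl pH 7.4, scintillation counted.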

[2] = biological target: Sigma non-opioid intracellular receptor 1 (Homo sapiens, UniProt Q99720); test: Displacement of [3H](+)-pentazocine from human sigma 1 receptor transfected in HEK293 cells after 120 mins by liquid scintillation counting; format: cell-based
Sequence of Sigma non-opioid intracellular receptor 1 (Q99720 whole entry): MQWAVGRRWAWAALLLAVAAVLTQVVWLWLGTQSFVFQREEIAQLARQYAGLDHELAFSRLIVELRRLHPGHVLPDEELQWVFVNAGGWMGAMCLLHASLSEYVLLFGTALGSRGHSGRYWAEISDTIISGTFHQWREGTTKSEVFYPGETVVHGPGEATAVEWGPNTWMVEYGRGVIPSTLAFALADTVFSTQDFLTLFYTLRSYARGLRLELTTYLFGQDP

[3] = species: Cavia porcellus; test: Displacement of [3H]-DTG from sigma 2 receptor in guinea pig brain membrane at 1 uM after 120 mins by liquid scintillation counting; format: cell membranes; outline: as §1
[4] = Intrinsic clearance in human liver microsomes assessed as per mg of protein at 10 uM; format: ADME; conditions: read-out: CLH
[5] = tested on: Mus musculus; test: Antinociceptive activity in CD1 mouse sciatic nerve injury-induced neuropathic pain model assessed as reduction in mechanical hypersensitivity measured as hind paw withdrawal response at 80 mg/kg, po treated 30 mins before test by von Frey filament test; format: functional
Outline: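 Male CD1 mice with partial sciatic nerve ligation; habituation 4 days, 2 baseline days, allodynia checked days 5 and 8 (vehicle on day 8). Compound given p.o. (10 mL/kg) on day 15, 30 min before von Frey testing; n = 7–8/group, two independent experiments. Effect referenced to day-8 vehicle threshold and pre-surgery baseline.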

[6] = tested on: Mus musculus; test: Antinociceptive activity against formalin-induced pain in CD1 mouse assessed as reduction in mean licking and biting time at 40 mg/kg, ip administered 30 mins before fomalin injection measured during second phase of 15 to 30 mins after formalin challenge; format: functional; conditions: route intraperitoneal
Outline: (§2)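 Male CD1 mice, 6–8 weeks; 20 μL of 2.5% formalin (0.92% formaldehyde) injected i.pl. into right hind paw midplantar surface. Vehicle 0.5% HPMC or compound given i.p. or p.o. (10 mL/kg) 30 min before formalin; n = 7–8/group. Licking/biting time scored 15–30 min post-injection (phase II), blind; % antinociception derived relative to vehicle group.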

[7] = tested on: Mus musculus; test: Antinociceptive activity in CD1 mouse assessed as reduction in capsaicin-induced mechanical hypersensitivity measured as latency time to paw withdrawal response to upward pressure at 80 mg/kg, po administered 30 mins prior to capsaicin-challenge measured after 45 mins of treatment by von Frey filament test; format: functional
Outline: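 Female CD1 mice habituated 2 h on mesh platform; vehicle 0.5% HPMC or compound p.o. (10 mL/kg) 30 min before i.pl. capsaicin (1 μg in 20 μL 1% DMSO). 15 min after capsaicin, dynamic plantar aesthesiometer filament (0.5 g) applied ≥5 mm from site, 3 trials averaged, 50 s cut-off; n = 8–26. % reduction of hypersensitivity = (LTD−LTV)/(CT−LTV)×100.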

[8] = tested on: Mus musculus; test: Antinociceptive activity against formalin-induced pain in CD1 mouse assessed as reduction in mean licking and biting time at 80 mg/kg, po administered 30 mins before fomalin injection measured during second phase of 15 to 30 mins after formalin challenge; format: functional; outline: as §2
[9] = biological target: Voltage-gated inwardly rectifying potassium channel KCNH2 (Homo sapiens, UniProt Q12809)
Sequence of Voltage-gated inwardly rectifying potassium channel KCNH2 (Q12809 whole entry): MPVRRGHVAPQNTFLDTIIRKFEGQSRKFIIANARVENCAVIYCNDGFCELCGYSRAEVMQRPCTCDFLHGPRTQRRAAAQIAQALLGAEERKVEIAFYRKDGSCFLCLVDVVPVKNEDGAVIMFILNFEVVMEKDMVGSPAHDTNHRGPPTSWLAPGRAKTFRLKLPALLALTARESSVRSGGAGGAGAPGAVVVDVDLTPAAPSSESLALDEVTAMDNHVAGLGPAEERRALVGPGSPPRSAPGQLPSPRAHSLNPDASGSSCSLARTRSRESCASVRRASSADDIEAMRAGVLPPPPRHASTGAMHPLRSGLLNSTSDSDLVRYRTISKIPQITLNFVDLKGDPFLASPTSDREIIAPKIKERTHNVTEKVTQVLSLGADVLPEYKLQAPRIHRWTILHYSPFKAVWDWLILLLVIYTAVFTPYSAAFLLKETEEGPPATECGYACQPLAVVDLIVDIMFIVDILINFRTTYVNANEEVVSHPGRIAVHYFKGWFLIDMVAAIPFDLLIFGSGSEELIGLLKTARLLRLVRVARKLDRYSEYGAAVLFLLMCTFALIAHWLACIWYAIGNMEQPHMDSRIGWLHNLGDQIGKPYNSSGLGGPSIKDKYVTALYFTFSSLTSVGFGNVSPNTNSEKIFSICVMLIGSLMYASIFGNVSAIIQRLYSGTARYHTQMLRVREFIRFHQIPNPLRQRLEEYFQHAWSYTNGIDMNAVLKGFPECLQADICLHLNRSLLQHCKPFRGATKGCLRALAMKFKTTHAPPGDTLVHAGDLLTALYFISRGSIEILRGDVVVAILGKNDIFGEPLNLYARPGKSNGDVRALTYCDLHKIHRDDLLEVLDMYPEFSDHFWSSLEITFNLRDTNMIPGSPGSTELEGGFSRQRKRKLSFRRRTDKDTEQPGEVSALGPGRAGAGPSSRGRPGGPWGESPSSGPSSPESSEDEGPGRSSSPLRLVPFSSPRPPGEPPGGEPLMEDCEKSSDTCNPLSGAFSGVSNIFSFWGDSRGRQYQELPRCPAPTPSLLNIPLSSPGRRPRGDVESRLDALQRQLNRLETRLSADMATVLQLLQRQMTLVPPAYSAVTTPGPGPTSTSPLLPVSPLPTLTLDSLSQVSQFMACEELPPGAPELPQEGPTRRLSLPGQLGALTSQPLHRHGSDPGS

[10] = Thermodynamic solubility of the compound in phosphate buffer at pH 7.4; format: physicochemical; conditions: read-out: Therm_solubility
Outline: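 Thermodynamic solubility measured from solid compound in phosphate buffer, pH 7.4, quantified by HPLC.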

[11] = Apparent permeability across human Caco2 cells at 10 uM after 2 hrs; format: ADME, cell-based; conditions: Caco-2
[12] = Lipophilicity, log P of the compound; format: physicochemical; conditions: octanol/water
Outline: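 clogP calculated with ChemDraw Ultra 10.0.3.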

[13] = Dissociation constant, pKa of the compound; format: physicochemical
Outline: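 pKa calculated in silico with ACDLABS 9.0.3.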

CCN(CCN1CCOCC1)c1cn(-c2ccc(Cl)c(Cl)c2)nn1
Ki [1]: 55 nM

Clc1ccc(-n2ccc(NCCN3CCOCC3)n2)cc1Cl
Ki [1]: 562 nM

Fc1ccc(-n2cc(NCCN3CCOCC3)nn2)cc1F
Ki [2]: > 1000 nM

Clc1ccc(Cn2cc(NCCN3CCCOCC3)nn2)cc1Cl
inhibition [3]: 66%

Cc1cc(OCCN2CCOCC2)nn1-c1ccc2ccccc2c1
microsomal CLint at 10 µM [4]: 3 µL/min/mg
inhibition in vivo at 80 mg/kg [5]: 62%
inhibition in vivo at 40 mg/kg [6]: 50%
Ki [1]: > 1000 nM
inhibition in vivo at 80 mg/kg [7]: 48%
inhibition in vivo at 80 mg/kg [8]: 66%

Clc1ccc(Cn2cc(NCCN3CCCCC3)nn2)cc1Cl
Ki [1]: 69 nM

CN1CCN(CCNc2cn(Cc3ccccc3)nn2)CC1
Ki [2]: 9620 nM

Clc1ccc(-n2cc(NCCN3CCCCC3)nn2)c(Cl)c1
inhibition [3]: 62%

Clc1ccc(-n2cc(NCCN3CCCCC3)nn2)cc1Cl
IC50 [9]: 1.7 µM
Ki [1]: 323 nM

Fc1ccc(-n2cc(NCCN3CCCCC3)nn2)cc1
inhibition [3]: 54%

Fc1cccc(-n2cc(NCCN3CCCCC3)nn2)c1
IC50 [9]: 5.2 µM
inhibition [3]: 59%

Fc1ccc(-n2cc(NCCN3CCCCC3)nn2)cc1F
IC50 [9]: 2.2 µM
inhibition [3]: 65%

Clc1ccc(Cn2cc(NCCN3CCCCCC3)nn2)cc1Cl
inhibition [3]: 87%

Fc1ccc(Cn2cc(NCCN3CCC(F)(F)CC3)nn2)cc1F
IC50 [9]: > 10 µM
Ki [1]: > 10000 nM

CC(=O)N(CCN1CCOCC1)c1cn(Cc2ccc(Cl)c(Cl)c2)nn1
Ki [2]: 459 nM

Clc1ccc(-n2cc(NCCN3CCOCC3)nn2)cc1Cl
microsomal CLint at 10 µM [4]: 0.8 µL/min/mg
solubility thermodynamic [10]: 170 µg/mL (≈ 497 µM)
inhibition in vivo at 80 mg/kg [5]: 56%
inhibition in vivo at 40 mg/kg [6]: 95%
IC50 [9]: > 10 µM
Papp at 2 h, 10 µM [11]: 51 ×10⁻⁶ cm/s
logP [12]: 2.9
Ki [1]: > 10000 nM
inhibition in vivo at 80 mg/kg [7]: 68%
inhibition in vivo at 80 mg/kg [8]: 62%
pKa [13]: 6.6

Fc1ccc(-n2cc(NCCN3CCC(F)(F)CC3)nn2)cc1F
IC50 [9]: > 10 µM
inhibition [3]: 29%

Fc1cccc(Cn2cc(NCCN3CCCCC3)nn2)c1
IC50 [9]: > 10 µM
inhibition [3]: 43%

Fc1cccc(-n2cc(NCCN3CCOCC3)nn2)c1
Ki [2]: 781 nM

c1ccc(Cn2cc(NCCN3CCOCC3)nn2)cc1
Ki [2]: > 1000 nM

Fc1ccc(Cn2cc(NCCN3CCOCC3)nn2)cc1F
Ki [2]: 878 nM

CC(=O)N(CCN1CCOCC1)c1cn(-c2ccc(Cl)c(Cl)c2)nn1
Ki [2]: 388 nM

Fc1ccc(Cn2cc(NCCN3CCCCC3)nn2)cc1F
Ki [1]: 946 nM

CCN(CCN1CCOCC1)c1cn(C23CC4CC(CC(C4)C2)C3)nn1
Ki [1]: 72 nM

Clc1ccc(-n2cc(NCCN3CCCCC3)nn2)cc1
IC50 [9]: 3.1 µM
inhibition [3]: 65%

c1c(NCCN2CCOCC2)nnn1C12CC3CC(CC(C3)C1)C2
IC50 [9]: > 10 µM

Fc1ccc(Cn2cc(NCCN3CCC(F)(F)CC3)nn2)cc1
Ki [1]: > 10000 nM

CC(=O)N1CCN(CCNc2cn(Cc3ccc(Cl)c(Cl)c3)nn2)CC1
Ki [2]: 818 nM

c1ccc(Cn2cc(NCCN3CCCCCC3)nn2)cc1
inhibition [3]: 75%

Fc1cccc(-n2cc(NCCN3CCN(C4CCCCC4)CC3)nn2)c1
inhibition [3]: 74%

CCCN(CCN1CCOCC1)c1cn(-c2ccc(Cl)c(Cl)c2)nn1
Ki [2]: 451 nM

Clc1ccc(-n2ccc(NCCN3CCCCC3)n2)cc1Cl
Ki [2]: 10 nM
Ki [1]: 91 nM

Clc1ccc(Cn2cc(NCCCN3CCOCC3)nn2)cc1Cl
Ki [2]: 508 nM

Clc1ccc(Cn2cc(NCCN3CCOCC3)nn2)cc1Cl
microsomal CLint at 10 µM [4]: 2.9 µL/min/mg
solubility thermodynamic [10]: > 4000 µg/mL
inhibition in vivo at 80 mg/kg [5]: 140%
inhibition in vivo at 40 mg/kg [6]: 94%
Papp at 2 h, 10 µM [11]: 46.2 ×10⁻⁶ cm/s
logP [12]: 2.4
Ki [1]: > 10000 nM
inhibition in vivo at 80 mg/kg [7]: 94%
inhibition in vivo at 80 mg/kg [8]: 67%
pKa [13]: 6.7

Fc1cccc(-n2cc(NCCN3CCCOCC3)nn2)c1
inhibition [3]: 47%

c1ccc(Cn2cc(NCCN3CCCCC3)nn2)cc1
Ki [1]: 624 nM

CS(=O)(=O)N(CCN1CCOCC1)c1cn(-c2ccc(Cl)c(Cl)c2)nn1
Ki [2]: > 1000 nM

Fc1ccc(Cn2cc(NCCN3CCCCC3)nn2)cc1
inhibition [3]: 66%

Fc1ccc(Cn2cc(NCCN3CCOCC3)nn2)cc1
Ki [2]: 662 nM

CCN(CC)CCNc1cn(Cc2ccccc2)nn1
Ki [2]: 701 nM

Fc1ccc(-n2cc(NCCN3CCCCC3)nn2)c(F)c1
inhibition [3]: 53%

c1c(NCCN2CCOCC2)nnn1C1CCCCC1
Ki [2]: > 1000 nM

Fc1cccc(-n2cc(NCCN3CCCCCC3)nn2)c1
inhibition [3]: 86%

C[C@@H]1CCC[C@H](C)N1CCNc1cn(Cc2ccc(F)cc2)nn1
inhibition [3]: 72%
